Source: the RNAGym collection of RNA variant scans (doi:10.1126/science.aae0568)
Variants at the floor of the assay were thinned out.

B1: tRNA (parent)
chain: GUUCCGUUGGCGUAAUGGUAACGCGUCUCCCUCCUAAGGAGAAGACUGCGGGUUCGAGUCCCGUACGGAACG

Variants of: B1
Experiment: yeast fitness relative to wild type (ratio to wild type); higher = fitter; tRNA-Arg(CCU), competitive growth, 37 C, YPD
Outline: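 For this measurement, the tRNA-Arg(CCU) gene was varied by chemical synthesis at a 3% per-site mutation rate across 69 sites, and each variant was placed at the native genomic locus in Saccharomyces cerevisiae. The pooled strains went through a 24-hour competition in YPD at 37°C in six parallel replicates, with amplicons from start and end populations read by 100-nucleotide paired-end sequencing. Darwinian fitness relative to wild type followed from the change in each genotype's frequency. Genotypes needed ≥ 100 starting reads, and estimates < 0.5 were set to 0.5.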

Q: With GGUCCGUUGGCAAAAUGGUAACGCCUCACCCUACUAAGGAGAAGACUGCGGGUUCGAGUCCCGUACUGAACG [U2G G12A U13A G25C U28A C33A G67U] as the variant, how does the yeast fitness read?
A: ≤ 0.5

Q: Which yeast fitness does the source give for GGUCCGUUGGCCUAAUGGUUACGCGUCUCCCUUCUAUGGAGAAGACUGCGGGUUCGUGUCCCGUACGGAACG [U2G G12C A20U C33U A37U A57U] here?
A: ≤ 0.5

Q: For GGUCCGUUAGCGUAAUGGUAAAGAGUCUCCCUCCUAAGGAGACGACUGCGGGUUCGAGUCCCGUACGGAACG [U2G G9A C22A C24A A43C], which yeast fitness is on record?
A: ≤ 0.5

Q: Which yeast fitness does the source give for GGUCCGUUGGCGUAAUGGUAACGCGUCUCCCUCCUAAGGAGAACACUGCGGGUUCGAGUUCCGUACGGGACG [U2G G44C C60U A69G] here?
A: ≤ 0.5

Q: With GGUCCGUUGGCGUAAUGGUAACGCGUCUCCCUCCUAAGGAGAAGACUACGGGUUCGACUCCCGUACGGAACG [U2G G48A G58C] as the variant, how does the yeast fitness read?
A: 0.895

Q: With GGUCCGUUGGCGUAAUGGUAACGCGUCUCCCUCCUAAGAAGAAGACUGCGAGUUCGAGUCCCGUACGGAACG [U2G G39A G51A] as the variant, how does the yeast fitness read?
A: ≤ 0.5

Q: Which yeast fitness does the source give for GGUCCGUUGGCGUAAUGGUAACGCUUCUCCCUCCUAAGGAGAAGACUGCGGGUUCGAGUCCCGUUCGGAACG [U2G G25U A65U] here?
A: 0.532

Q: For GGUCCGUUAGCGUAAUGGUAACGCGUCUCCCUCCUAAGGAAAAGACUGCGGGUUCGAGUCCCGUACGGAACG [U2G G9A G41A], which yeast fitness is on record?
A: ≤ 0.5

Q: For GGUCCAUUGGCGUAAUGGUAACGCGUCUCCCUCCUAAGGAGAAAACUGCGGGUUCGAGUCCCGUACCGAACG [U2G G6A G44A G67C], which yeast fitness is on record?
A: 0.531

Q: Which yeast fitness does the source give for GGUCCAUUGGCGUAAUGGUAACGCGUCUCCCUCCUAAGGAGAAGACUGCGGGUUCGAGUCCCGUACGGAGCG [U2G G6A A70G] here?
A: 0.776

Q: For GGUCCGUUGGCGUAAUGGUAACGCGUCUCCCUCCUAAGGAGAAGACUGCGGGUUCGACUCCCGUACGGAACG [U2G G58C], which yeast fitness is on record?
A: 0.755

Q: With GGUCCGUUGGCGUAAUGGUAACGCGUCUCCCUCCUAAGGAGAAGACUGCGGGUUCGAAUCCCGUACGGAACG [U2G G58A] as the variant, how does the yeast fitness read?
A: 1.16

Q: For GGUCCGUUGGCGUAAUGGUAACGCGUCUCCCUCCUAAGGAGAAGACUGCCGGUUCGAGUCCCGUACGGAACG [U2G G50C], which yeast fitness is on record?
A: 0.6

Q: Which yeast fitness does the source give for GGUCCGUUGGCGUAAUGGUAACGCGUCUCCCUCCUAAGGAGAAGACUGCAGGUUCGAGUCCCGUACGGAACG [U2G G50A] here?
A: 0.888

Q: Which yeast fitness does the source give for GGUCCAUUGGCGUAAUGGUAACACGUCUGCCUCCUAAGGAGAAGACUGCUGGUUAGAGUCCCGUACGGAACG [U2G G6A G23A C29G G50U C55A] here?
A: ≤ 0.5

Q: With GGUCCGUUGGCGUAAUGGUAACGCGUCUCCCUCCUAAGGAGAAGACUACGGGUUCGAGUGCCGUACGGAACG [U2G G48A C60G] as the variant, how does the yeast fitness read?
A: 0.541

Q: For GGUCCGUUGGCGUAAUGGUAACGCAUCUCCCUCCUAAGGAGAAGACUGCGGGUUCGAGUCCCGUCCGGAACG [U2G G25A A65C], which yeast fitness is on record?
A: 0.637

Q: With GGUCCGUUGGCGUAAUGGUAACGCCUCUCCCUCCUAAGGAGAAGACUGCGGAUUCGAGUCCCGUACGGAACG [U2G G25C G52A] as the variant, how does the yeast fitness read?
A: ≤ 0.5

Q: For GGUCCGUUGGCGUAAUGGUAACGCGUCUCCCUCCUAAGGACAAGACUGCGGGUUCGAGUCCCGUACGGAACG [U2G G41C], which yeast fitness is on record?
A: 0.818

Q: With GGUCCGUUGGCGUAAUGGUAACGCCUCUCCCUCCUAAGGAGAAGACUGCGGAUUCGCGUCCCGUACGGACCG [U2G G25C G52A A57C A70C] as the variant, how does the yeast fitness read?
A: ≤ 0.5

Q: With GGUCCGUUGGCGUAAUGCUAACGCGUCUGACUCGUAAGGAGAAGACUCCGGGUUCGAGUCCCGUACGGAACG [U2G G18C C29G C30A C34G G48C] as the variant, how does the yeast fitness read?
A: 0.604

Q: With GGUCCGUUCGCAUAAUGGUAACGCGUCUCCCUCCUAAGGAGCAGAAUGCGGGUUCGAGUCCCGUUCGGAACG [U2G G9C G12A A42C C46A A65U] as the variant, how does the yeast fitness read?
A: 0.577

Q: Which yeast fitness does the source give for GGUCCGUUGGCGUAAUGGUAACGCGUCUCCCUCCUAAGGAGAAGACUCCGGCUUCGAGUCCGGUACGGAACG [U2G G48C G52C C62G] here?
A: 0.541

Q: For GGUCCAUUGGCGUAAUGGUAAUGCGUUUCCCUCCUUAGGAGAAGACUGCGGGUUCGAGUGCCGUACGGAACG [U2G G6A C22U C27U A36U C60G], which yeast fitness is on record?
A: ≤ 0.5

Q: For GGUCCCUUGGCGUAAUGGUAACGCGUCUCCCUCCUAAGGAGAAGACUGCGGGUACGAGUCCCGUACGGAACG [U2G G6C U54A], which yeast fitness is on record?
A: ≤ 0.5

Q: For GGUCCAUUGGCGUAAUGGUAACGCGUCUCCCUCCUAAGGAGAAGACUGCGGGUUCCAGUCCCGUACGGAACG [U2G G6A G56C], which yeast fitness is on record?
A: ≤ 0.5

Q: With GGUCCGUUGGCGUAAUGAUAACGCGUCUCCCUCCUAAGGAGAAGACUGUGGAUUCGAGUCCCGUACGCAACG [U2G G18A C49U G52A G68C] as the variant, how does the yeast fitness read?
A: ≤ 0.5

Q: With GGUCCGUUGGCGUAAUGGUAACGCGUCUCCCUCCUAAGGAGAAGACUACGGGUUCGACUCACGUACGGAACG [U2G G48A G58C C61A] as the variant, how does the yeast fitness read?
A: ≤ 0.5

Q: Which yeast fitness does the source give for GGUCCGUUCGCAUAAUGGUGACGCGUCUCCCUCCUAAGGAGCAGAGUGUGGGUUCGAGUCCCGUACGGCACG [U2G G9C G12A A20G A42C C46G C49U A69C] here?
A: ≤ 0.5

Q: Which yeast fitness does the source give for GGUCCGUUGGCAUAAUGGUAACGCGUCUCCGUGCUAAGGUGAAGACUGCGGAUUCGAGUGCUGUACGGAACG [U2G G12A C31G C33G A40U G52A C60G C62U] here?
A: ≤ 0.5

Q: With GGUCCAUUGGCGUAAUGGUAACGCGUUUCCCUCCUUAGGAGAAGACUGCGGGUUCGAGUCUGGUACGGAACG [U2G G6A C27U A36U C61U C62G] as the variant, how does the yeast fitness read?
A: ≤ 0.5

Q: For GGUCCGUUCGCGUAAUGGUAACGCGUCUCCCUCCUAAGGAGAAGACUGCGGGUUCGAGUACCGUACGGAACG [U2G G9C C60A], which yeast fitness is on record?
A: ≤ 0.5

Q: Which yeast fitness does the source give for GGUCCGUUGCCGUAAUGGUAACGCGUCUCCCUCCUAAGGAGAAGACUGCGGGUUCGAGUCCCGUACGGCACG [U2G G10C A69C] here?
A: ≤ 0.5

Q: Which yeast fitness does the source give for GGUCCGUUGCCGUAAUGGUAACGCGUCUCCCUCCUAAGGAGAAGACUGCGGGUUCGAGUCCCAUACGGAACG [U2G G10C G63A] here?
A: ≤ 0.5

Q: For GGUCCGUUGGCGUAAUGGUAACGCGUCUCCCUCCUAAGGAGAAGACUGCGGGUUCGAGUCCCCUACGGAACG [U2G G63C], which yeast fitness is on record?
A: 0.694

Q: Which yeast fitness does the source give for GGUCCAUUGGCGUAAUGGUAACGCGUCUCCCUCCUAAGGAGAAGACUGCGGGUUUGAGUCCCGUACGGAACG [U2G G6A C55U] here?
A: ≤ 0.5

Q: With GGUCCGUUGGCGUAAUGGUAACCCGUCUCCCUCCUAAGGAGAAGACUGCGGGUUCGAAUCCCGUACGGAACG [U2G G23C G58A] as the variant, how does the yeast fitness read?
A: ≤ 0.5
